Results gathered from unrelated publications.
Each line is one published result; the experiments were not run side by side.
Target: Wee1-like protein kinase (WEE1, Homo sapiens, UniProt P30291)

Compound	effect on	mode	technique	tested at	measurement	result
Cn1cncc1[C@@](O)(COc1ccc(C#N)cc1-c1ccc(OC(F)(F)F)cc1)c1ccc(C#N)cc1	cell-free assay	–	competition with immobilised ligand	1 µM	remaining binding	100%
Nc1ncc(-c2nc(N3CCOCC3)nc(N3CCOCC3)n2)c(C(F)F)n1	binding	–	competition with immobilised ligand	10 µM	remaining binding	100%
COc1ncccc1-c1cnn2ccc(N3CCN(C(=O)OC(C)C)CC3)nc12	binding	–	competition with immobilised ligand	1 µM	remaining binding	82%
Cn1cc(-c2cccc(N3CCc4c(sc5c4CC(C)(C)C5)C3=O)c2CO)cc(Nc2ccncn2)c1=O	enzyme activity	inhibitor	–	1 µM	inhibition	-4%
Cc1nn(C)cc1-c1nc2c(N3CCN(Cc4ccc(Cl)cc4)CC3)c(Cl)cnc2[nH]1	binding	–	competition with immobilised ligand	1 µM	remaining binding	96%
CC(C)(C)c1cc(C=C(C#N)C#N)cc(Br)c1O	enzyme activity	inhibitor	–	0.5 µM	remaining activity	90.9%
Cn1cc(-c2cc(F)cc(N3CCn4c(cc5c4CCCC5)C3=O)c2CO)cc(Nc2ccc(N3CCN(C4COC4)CC3)cn2)c1=O	enzyme activity	inhibitor	–	0.1 µM	inhibition	3%
O=c1[nH]c2ccccc2n1C1CCN(Cc2ccc(-c3[nH]c4cc5ncnc5cc4nc3-c3ccccc3)cc2)CC1	cell-free assay	–	–	0.5 µM	remaining signal	93.9%
COc1cc(Nc2ncc(F)c(Nc3ccc4c(n3)NC(=O)C(C)(C)O4)n2)cc(OC)c1OC	binding	–	–	10 µM	inhibition	81%
